Shown are actives, neighbours in structure and some others; about 1.4% of the full set was active somewhere.
KLK5 inh = blocks human kallikrein 5 protease activity; inhibition, % at 5 µM; Q9Y337; recombinant hK5, fluorogenic AMC substrate cleavage; 0.59% of 210,000 active;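 active means inhibition of 40% or more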
FXIa inh 1536 = inhibitors of human coagulation factor XIa | AID 798 | inhibition, % at 5 µM | purified FXIa, Boc-Glu-Ala-Arg-AMC fluorogenic substrate | 0.14% of 220,000 active;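 active means inhibition of at least 40%; inactive means inhibition below 40%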;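 further: fluorescence of freed AMC excited at 355 nm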
m-calpain inh = inhibitors of pig calpain II; purified calpain II, fluorogenic peptide substrate, 30 min; inhibition, % at 16 µM; AID 1236; 0.37% of 220,000 active;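 active means inhibition above about 50%, limit read from the data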
Thrombin inh = thrombin (human) inhibition | AID 1046 | 0.26% of 220,000 active | inhibition, % at 5 µM | alpha-thrombin, Boc-VPR-AMC fluorogenic substrate cleavage | P00734;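 active means inhibition at or above 40%; inactive means inhibition below 40%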
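System: human alpha-thrombin protein; Compound dosing: one concentration per compound, 5 µM, with 0.2% DMSO; Timing: reaction at room temperature; Technique: AMC fluorescence, 355/460 nm; Controls: enzyme without compound as high, wells lacking enzyme as low.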
FXIIa inh 1536 = factor XIIa (human) inhibition | P00748 | purified FXIIa, Boc-QGR-AMC fluorogenic substrate, 2 h | inhibition, % at 5 µM | 0.3% of 220,000 active; in the data active means inhibition above about 40%
Target sequence (P00748 20-372 limits assumed): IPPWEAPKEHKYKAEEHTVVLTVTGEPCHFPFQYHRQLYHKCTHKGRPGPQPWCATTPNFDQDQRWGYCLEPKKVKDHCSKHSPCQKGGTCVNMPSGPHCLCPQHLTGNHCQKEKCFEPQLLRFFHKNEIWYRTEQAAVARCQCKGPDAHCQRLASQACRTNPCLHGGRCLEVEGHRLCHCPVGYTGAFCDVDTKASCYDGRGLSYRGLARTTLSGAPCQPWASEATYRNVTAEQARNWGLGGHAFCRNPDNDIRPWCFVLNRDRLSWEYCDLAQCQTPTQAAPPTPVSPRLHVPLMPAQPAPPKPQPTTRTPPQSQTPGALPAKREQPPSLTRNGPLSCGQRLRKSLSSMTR
Target sequence (P00748 373-615 limits assumed): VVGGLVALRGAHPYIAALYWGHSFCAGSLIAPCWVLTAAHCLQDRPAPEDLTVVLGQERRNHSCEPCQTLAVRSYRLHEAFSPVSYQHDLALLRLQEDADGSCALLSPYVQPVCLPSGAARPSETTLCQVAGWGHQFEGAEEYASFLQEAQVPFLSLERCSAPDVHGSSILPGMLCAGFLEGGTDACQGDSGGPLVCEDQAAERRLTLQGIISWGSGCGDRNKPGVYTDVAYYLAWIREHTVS
Hits are given with their value; . = inactive; ! = not confirmed by another sample.

SMILES	KLK5 inh	FXIa inh 1536	m-calpain inh	Thrombin inh	FXIIa inh 1536
CC1CCc2[nH]nc(C(=O)O)c2C1 (configuration not stated)	.	.	.	78	.
CC(=O)c1sccc1NC(=O)c1ccccc1C(=O)O	.	.	.	.	.
C/C(=N\NC(=O)c1cc(C(C)(C)C)[nH]n1)C12CC3CC(CC(C3)C1)C2	.	.	.	.	.
N#CCCC1CCCC=C1N(Cc1ccccc1)C(=O)C(Cl)Cl (configuration not stated)	.	57	.	.	.
CCOC(=O)N1CCN(C(=O)c2ccc3c(=O)n(Cc4ccccc4)c(=S)[nH]c3c2)CC1	.	.	.	.	.
CCSc1nnc(N2C(=O)CC(c3ccsc3)C3=C2CC(C)(C)CC3=O)s1 (configuration not stated)	52.6	.	.	.	.
C=CCc1c(C)[nH]c2c(OC)cccc2c1=S	46.1	.	.	.	.
CCc1c(C)nc2ncnn2c1N1CCC(C(=O)Nc2ccccc2)CC1	.	.	.	.	53
COc1cccc(-c2nn(-c3ccccc3)cc2CN(C)Cc2ccno2)c1	.	.	.	.	.
Cc1ccc(C(=O)NC(=S)NCc2cccnc2)cc1C	.	.	.	.	.
Cc1ccccc1N(C(=O)Cc1cccs1)C(C(=O)NCC1CCCO1)c1cccnc1 (configuration not stated)	.	.	.	.	.
Cc1cc2cc(CNC(=S)NC3CCCCC3)ccc2[nH]1	.	.	86.7	.	.
COc1ccc(OC)c(C2=Nn3c(nnc3-c3ccco3)SC2)c1	.	.	.	.	.
Nc1nc(SCn2nnc3ccccc3c2=O)n[nH]1	.	.	.	.	40
O=C(c1cc(-c2ccco2)nc2ccccc12)N1CCN(c2ccc(F)cc2)CC1	.	.	.	.	.
O=C(CCCN1C(=O)c2ccccc2C1=O)Nc1nnc(C2CC2)s1	.	.	.	.	.
CN(C)C(=O)COC(=O)c1ccccc1OCC(=O)Nc1ccc(SC(F)F)cc1	.	.	.	.	.
O=C(c1ccco1)N1N=C(c2cccs2)CC1c1ccco1 (configuration not stated)	.	.	.	.	.
Cc1csc(NC(=O)c2cccn2C)n1	.	.	.	.	.
COc1cccc(-c2nn(-c3ccccc3)cc2CN(C)C(C)c2ccon2)c1 (configuration not stated)	46	.	.	.	.
CCOCCn1c(-c2ccc(OC)cc2)nc2ccccc21	42	.	.	.	54
CCc1nc(OCCN(C)C)c2oc3ccccc3c2n1	43	.	.	.	.
COc1ccc(/C=C/C(=O)OCC(=O)Nc2ccc(N3CCOCC3)cc2)cc1	82	.	.	.	.
CCCCNC(=O)c1ccccc1Cl	.	.	.	.	.
Nc1c(-c2ccccc2)c(CSc2nc3ccccc3[nH]2)nn1-c1ccc(Cl)cc1	62.0	.	.	.	.
SMILES	KLK5 inh	FXIa inh 1536	m-calpain inh	Thrombin inh	FXIIa inh 1536
Cc1csc(SCC(=O)NCc2ccccc2Cl)n1	.	.	.	47.6	.
O=C(NN=C1CCCC1)c1ccccc1OCc1ccc(Cl)cc1	.	52	.	.	.
Cn1cccc1C(=O)Nc1nc(-c2ccccn2)cs1	.	46.8	.	.	.
Cc1cc(F)ccc1N1CCC(N2CCN(C(C)C)C(CCO)C2)CC1 (configuration not stated)	.	.	.	.	.
COc1ccccc1NC(=O)/C(=C/c1cccs1)NC(=O)c1ccco1	.	.	54.9	.	.
NC(=O)C(=O)NCCCN1CCOCC1	.	.	.	.	.
CNC(=O)/C(C#N)=C/c1cc(C)n(-c2ccc(N3CCOCC3)cc2)c1C	43.9	.	.	.	.
Cc1cc(C)cc(OCC(=O)OCCN2C(=O)c3ccccc3C2=O)c1	.	.	.	.	.
Cc1ccc(NC(=O)c2sc(=S)n(-c3cc(C)ccc3F)c2N)cc1	.	.	.	.	.
Cc1ccc(-c2nnc(SCC(=O)N/N=C/c3ccc(C)s3)n2-c2ccc(C)cc2)cc1	.	.	.	.	.
O=C1CNC(=O)N1CC(=O)N1CCCc2ccccc21	.	.	.	.	.
COC(=O)C(NC(=O)c1ccccc1)(Nc1nc(C)cs1)C(F)(F)F (configuration not stated)	.	.	.	.	.
COC(=O)CNC(=O)c1sc2ncn(CC(=O)Nc3ccc(C)c(Cl)c3)c(=O)c2c1C	.	.	52	.	.
